These results are taken from ChEMBL document CHEMBL1131635 (J Med Chem, 1998).

The assay has as its target T1, Phosphoglycerate kinase (Saccharomyces cerevisiae S288c, UniProt P00560).
T1 sequence (P00560 whole entry): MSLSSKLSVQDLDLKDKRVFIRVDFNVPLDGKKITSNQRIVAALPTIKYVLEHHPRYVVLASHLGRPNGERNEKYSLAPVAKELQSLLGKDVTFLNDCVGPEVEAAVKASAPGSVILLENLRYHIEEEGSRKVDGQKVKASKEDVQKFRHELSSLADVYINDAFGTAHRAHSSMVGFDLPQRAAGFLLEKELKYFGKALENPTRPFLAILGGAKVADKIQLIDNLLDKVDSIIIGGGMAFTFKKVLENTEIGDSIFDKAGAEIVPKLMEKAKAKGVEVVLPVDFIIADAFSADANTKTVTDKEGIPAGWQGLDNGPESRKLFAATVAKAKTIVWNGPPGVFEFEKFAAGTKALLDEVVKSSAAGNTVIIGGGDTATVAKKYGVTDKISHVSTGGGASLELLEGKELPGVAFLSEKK
In words: Dissociation constant of phosphoglycerate kinase (PGK) at pH (3.0-11.0) was determined. The gist of the method:
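Free bisphosphonic acids in stirred solution were titrated from pH 11 down to pH 3 by controlled addition of 0.1 M HCl using an autotitrator with a combined glass electrode. The titration curves were plotted over pH 3–11, and successive pKa values of the phosphonic acid groups were calculated from the experimental data.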
Regarding `O=C(CCCP(=O)(O)O)CP(=O)(O)O`, the Kd (as a rule, the free concentration of one partner at which half of the binding sites on the other are occupied at equilibrium, for simple one-to-one binding) is 19 µM. The figure for `O=C(CP(=O)(O)O)NCC(F)(F)P(=O)(O)O` is 2 µM; for `O=P(O)(O)CCCCC(F)(F)P(=O)(O)O` it is 4 µM; for `O=P(O)(O)CCCCCCP(=O)(O)O` it is 2130 µM. In turn, `O=C(CCP(=O)(O)O)CP(=O)(O)O` displayed a Kd of 2 µM. `O=C(CCC(F)(F)P(=O)(O)O)C(F)(F)P(=O)(O)O` displayed a Kd of 5 µM. For `O=C(CCP(=O)(O)O)C(F)(F)P(=O)(O)O` the value was 3 µM; for `O=C(CCCP(=O)(O)O)C(F)(F)P(=O)(O)O`, 76 µM. For `O=P(O)(O)C(F)(F)COCC(F)(F)P(=O)(O)O` the value was 265 µM; for `O=C(CP(=O)(O)O)NCCP(=O)(O)O`, 675 µM. For `O=P(O)(O)C(F)(F)C(O)(O)C(F)(F)P(=O)(O)O` the value was 72 µM; for `O=P(O)(O)C(F)(F)CCCCC(F)(F)P(=O)(O)O`, 1000 µM. The compound `O=C(NCCP(=O)(O)O)C(F)(F)P(=O)(O)O` showed a Kd of 6 µM.
